Reference: ChEMBL document CHEMBL3352430, “4-Aminopyridyl-based CYP51 inhibitors as anti-Trypanosoma cruzi drug leads with improved pharmacokinetic profile and in vivo potency” (J Med Chem, 2014)
Calls of active or inactive are those of the source. No cut-off for these calls is given here.

Assays:
[1] = test system: Trypanosoma cruzi; assay: Antitrypanosomal activity against Trypanosoma cruzi Y luc infected in mouse assessed as inhibition of parasitemia at 25 mg/kg, po bid in 20% Kolliphor administered for 4 consecutive days starting on day 3 of infection measured on day 7 post infection relative to vehicle-treated control; format: functional
How it was run: (§1)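 Female Swiss Webster mice, 8 weeks old, infected ip with 10^5 T. cruzi Y luc trypomastigotes. Only mice with detectable luminescence on day 3 were treated. Compound given by oral gavage bid for four days, as a suspension in 20% HPβCD or a solution in 20% Kolliphor, five mice per group. Vehicle group and benznidazole 50 mg/kg served as controls. On day 7, mice were injected ip with 150 mg/kg d-luciferin and imaged after 5 min under isoflurane. Percent inhibition calculated against untreated mice; two-tailed paired t test.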

[2] = test system: Liver; assay: Drug uptake in mouse liver at 50 mg/kg, po in 20% Kolliphor measured at 8 hrs post dose; format: ADME, organism-based; design: dose 50 mg/kg, route oral; conditions: in vivo
How it was run: (§2)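 Female Swiss Webster mice, 8 weeks old, given a single 50 mg/kg oral gavage dose in 20% HPβCD or 20% Kolliphor. Tissues taken from three mice at 2 and 8 h post dose. Homogenized by probe sonication in PBS (1:4 w/v), protein precipitated with acetonitrile, and compound measured by LC-MS/MS in μM.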

[3] = biological target: Cytochrome P450 2C9 (Homo sapiens, UniProt P11712); assay: Inhibition of CYP2C9 in human liver microsomes at 1 uM; format: ADME
[4] = test system: Trypanosoma cruzi; assay: Antitrypanosomal activity against Trypanosoma cruzi Y luc infected in mouse assessed as inhibition of parasitemia at 25 mg/kg, po bid in 20% HP-beta-CD administered for 4 consecutive days starting on day 3 of infection measured on day 7 post infection relative to vehicle-treated control; format: functional, organism-based; design: dose 25 mg/kg; how it was run: as §1
[5] = Half life in mouse at 50 mg/kg, po in 20% HP-beta-CD; format: ADME, organism-based; design: dose 50 mg/kg, route oral; conditions: in vivo
How it was run: (§3)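 Female Swiss Webster mice, 8 weeks old, given one oral gavage dose of 50 mg/kg as a 10 mg/mL preparation in the named vehicle (20% HPβCD suspension or 20% Kolliphor). Plasma sampled at about 0.25, 0.5, 1, 2, 4, 6, 8, 12 and 24 h, n = 3 per time point. Protein precipitated with 5 volumes acetonitrile, filtered, then LC-MS/MS. Values are averages of three mice.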

[6] = test system: Trypanosoma cruzi; assay: Antitrypanosomal activity against Trypanosoma cruzi amastigotes infected in mouse C2C12 cells after 72 hrs by DAPI staining method; format: functional, organism-based; conditions: C2C12, 72 h
[7] = biological target: Cytochrome P450 2D6 (Homo sapiens, UniProt P10635); assay: Inhibition of CYP2D6 in human liver microsomes at 1 uM; format: ADME
[8] = Cmax in mouse at 50 mg/kg, po in 20% HP-beta-CD; format: ADME, organism-based; design: dose 50 mg/kg, route oral; conditions: in vivo; how it was run: as §3
[9] = test system: Liver microsome; assay: Half life in human liver microsomes; format: ADME
[10] = Drug uptake in mouse skeletal muscle at 50 mg/kg, po in 20% Kolliphor measured at 8 hrs post dose; format: ADME, organism-based, Muscle tissue; design: dose 50 mg/kg, route oral; conditions: in vivo; how it was run: as §2
[11] = Drug uptake in mouse fat at 50 mg/kg, po in 20% HP-beta-CD measured at 8 hrs post dose; format: ADME, organism-based, Adipose tissue; design: dose 50 mg/kg, route oral; conditions: in vivo; how it was run: as §2
[12] = test system: Mus musculus; assay: Toxicity in mouse assessed as weight loss at 12.5 to 50 mg/kg, po bid in 20% HP-beta-CD; format: organism-based; design: dose 12.5-50 mg/kg, route oral; conditions: in vivo
How it was run: (§4)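 Mice in the four-day oral treatment study were given compound bid by gavage in 20% HPβCD or 20% Kolliphor. They were watched for weight loss, mobility problems and changes in appearance throughout dosing.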

[13] = test system: Mus musculus; assay: Toxicity in mouse assessed as weight loss at 12.5 to 50 mg/kg, po bid in 20% Kolliphor; format: organism-based; design: dose 12.5-50 mg/kg, route oral; conditions: in vivo; how it was run: as §4
[14] = test system: Liver; assay: Drug uptake in mouse liver at 50 mg/kg, po in 20% HP-beta-CD measured at 8 hrs post dose; format: ADME, organism-based; design: dose 50 mg/kg, route oral; conditions: in vivo; how it was run: as §2
[15] = AUClast in mouse at 50 mg/kg, po in 20% Kolliphor; format: ADME, organism-based; design: time 0 - last, dose 50 mg/kg, route oral; conditions: plasma; how it was run: as §3
[16] = test system: Mus musculus; assay: Toxicity in mouse assessed as mobility issues at 12.5 to 50 mg/kg, po bid in 20% Kolliphor; format: organism-based; design: dose 12.5-50 mg/kg, route oral; conditions: in vivo; how it was run: as §4
[17] = test system: Lung; assay: Drug uptake in mouse lung at 50 mg/kg, po in 20% Kolliphor measured at 8 hrs post dose; format: ADME, organism-based; design: dose 50 mg/kg, route oral; conditions: in vivo; how it was run: as §2
[18] = Drug uptake in mouse skeletal muscle at 50 mg/kg, po in 20% HP-beta-CD measured at 8 hrs post dose; format: ADME, organism-based, Muscle tissue; design: dose 50 mg/kg, route oral; conditions: in vivo; how it was run: as §2
[19] = test system: Mus musculus; assay: Toxicity in mouse assessed as change in appearance at 12.5 to 50 mg/kg, po bid in 20% Kolliphor; format: organism-based; design: dose 12.5-50 mg/kg, route oral; conditions: in vivo; how it was run: as §4
[20] = Tmax in mouse at 50 mg/kg, po in 20% HP-beta-CD; format: ADME, organism-based; design: dose 50 mg/kg, route oral; conditions: in vivo; how it was run: as §3
[21] = biological target: Cytochrome P450 3A4 (Homo sapiens, UniProt P08684); assay: Inhibition of CYP3A4 in human liver microsomes at 1 uM; format: ADME
[22] = Cmax in mouse at 50 mg/kg, po in 20% Kolliphor; format: ADME, organism-based; design: dose 50 mg/kg, route oral; conditions: in vivo; how it was run: as §3
[23] = test system: Mus musculus; assay: AUClast in mouse at 50 mg/kg, po in 20% HP-beta-CD; format: ADME, organism-based, Plasma; design: time 0 - last, dose 50 mg/kg, route oral; conditions: in vivo; how it was run: as §3
[24] = test system: Trypanosoma cruzi; assay: Antitrypanosomal activity against Trypanosoma cruzi Y luc infected in mouse assessed as inhibition of parasitemia at 50 mg/kg, po bid in 20% HP-beta-CD administered for 4 consecutive days starting on day 3 of infection measured on day 7 post infection relative to vehicle-treated control; format: functional, organism-based; design: dose 50 mg/kg; how it was run: as §1
[25] = test system: Intestine; assay: Drug uptake in mouse intestine at 50 mg/kg, po in 20% Kolliphor measured at 8 hrs post dose; format: ADME, organism-based; design: dose 50 mg/kg, route oral; conditions: in vivo; how it was run: as §2
[26] = biological target: T1, Cytochrome P450 1A2 (Homo sapiens, UniProt P05177); assay: Inhibition of CYP1A2 in human liver microsomes at 1 uM; format: ADME
T1 sequence (P05177 whole entry): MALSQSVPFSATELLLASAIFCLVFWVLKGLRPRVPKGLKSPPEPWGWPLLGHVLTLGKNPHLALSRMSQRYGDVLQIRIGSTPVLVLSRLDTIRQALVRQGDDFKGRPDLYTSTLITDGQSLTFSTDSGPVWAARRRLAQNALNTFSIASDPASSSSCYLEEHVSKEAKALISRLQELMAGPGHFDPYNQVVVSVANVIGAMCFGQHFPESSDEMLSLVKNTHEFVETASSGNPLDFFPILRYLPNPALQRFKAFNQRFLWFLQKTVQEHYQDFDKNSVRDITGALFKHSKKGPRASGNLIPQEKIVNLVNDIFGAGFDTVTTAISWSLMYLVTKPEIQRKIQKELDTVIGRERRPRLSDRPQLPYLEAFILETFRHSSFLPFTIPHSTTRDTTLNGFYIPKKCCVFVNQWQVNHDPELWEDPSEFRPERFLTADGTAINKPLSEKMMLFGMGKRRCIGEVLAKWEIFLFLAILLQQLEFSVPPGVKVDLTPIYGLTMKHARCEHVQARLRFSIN

[27] = Half life in mouse at 50 mg/kg, po in 20% Kolliphor; format: ADME, organism-based; design: dose 50 mg/kg, route oral; conditions: in vivo; how it was run: as §3
[28] = Tmax in mouse at 50 mg/kg, po in 20% Kolliphor; format: ADME, organism-based; design: dose 50 mg/kg, route oral; conditions: in vivo; how it was run: as §3
[29] = test system: Liver microsome; assay: Half life in rat liver microsomes; format: ADME
[30] = test system: Heart; assay: Drug uptake in mouse heart at 50 mg/kg, po in 20% HP-beta-CD measured at 8 hrs post dose; format: ADME, organism-based; design: dose 50 mg/kg, route oral; conditions: in vivo; how it was run: as §2
[31] = test system: Liver; assay: Half life in mouse liver microsomes; format: ADME
[32] = test system: Heart; assay: Drug uptake in mouse heart at 50 mg/kg, po in 20% Kolliphor measured at 8 hrs post dose; format: ADME, organism-based; design: dose 50 mg/kg, route oral; conditions: in vivo; how it was run: as §2
[33] = test system: Mus musculus; assay: Toxicity in mouse assessed as change in appearance at 12.5 to 50 mg/kg, po bid in 20% HP-beta-CD; format: organism-based; design: dose 12.5-50 mg/kg, route oral; conditions: in vivo; how it was run: as §4
[34] = Drug uptake in mouse fat at 50 mg/kg, po in 20% Kolliphor measured at 8 hrs post dose; format: ADME, organism-based, Adipose tissue; design: dose 50 mg/kg, route oral; conditions: in vivo; how it was run: as §2
[35] = Clearance in mouse at 50 mg/kg, po in 20% Kolliphor; format: ADME, organism-based; design: dose 50 mg/kg, route oral; conditions: in vivo; how it was run: as §3
[36] = test system: Intestine; assay: Drug uptake in mouse intestine at 50 mg/kg, po in 20% HP-beta-CD measured at 8 hrs post dose; format: ADME, organism-based; design: dose 50 mg/kg, route oral; conditions: in vivo; how it was run: as §2
[37] = test system: Lung; assay: Drug uptake in mouse lung at 50 mg/kg, po in 20% HP-beta-CD measured at 8 hrs post dose; format: ADME, organism-based; design: dose 50 mg/kg, route oral; conditions: in vivo; how it was run: as §2
[38] = test system: Trypanosoma cruzi; assay: Antitrypanosomal activity against Trypanosoma cruzi Y luc infected in mouse assessed as inhibition of parasitemia at 50 mg/kg, po bid in 20% Kolliphor administered for 4 consecutive days starting on day 3 of infection measured on day 7 post infection relative to vehicle-treated control; format: functional; how it was run: as §1
[39] = biological target: Sterol 14-alpha demethylase (Trypanosoma cruzi (strain CL Brener), UniProt Q7Z1V1); assay: Binding affinity to Trypanosoma cruzi CYP51 by UV-vis titration method; conditions: read-out: Kd(app)
[40] = test system: Mus musculus; assay: Toxicity in mouse assessed as mobility issues at 12.5 to 50 mg/kg, po bid in 20% HP-beta-CD; format: organism-based; design: dose 12.5-50 mg/kg, route oral; conditions: in vivo; how it was run: as §4
[41] = test system: C2C12; assay: Cytotoxicity against mouse C2C12 cells up to 10 uM; format: cell-based
How it was run: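 Mouse C2C12 myoblasts infected with T. cruzi CA-I/72, then exposed at 24 h postinfection to compound at 10 μM down to 5 pM in 5-fold steps for 72 h at 37 °C. Cells fixed in paraformaldehyde, stained with DAPI and scored by automated imaging. Triplicate wells; uninfected and infected untreated wells as controls.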

Cytochrome P450 2C9, sequence (P11712 whole entry): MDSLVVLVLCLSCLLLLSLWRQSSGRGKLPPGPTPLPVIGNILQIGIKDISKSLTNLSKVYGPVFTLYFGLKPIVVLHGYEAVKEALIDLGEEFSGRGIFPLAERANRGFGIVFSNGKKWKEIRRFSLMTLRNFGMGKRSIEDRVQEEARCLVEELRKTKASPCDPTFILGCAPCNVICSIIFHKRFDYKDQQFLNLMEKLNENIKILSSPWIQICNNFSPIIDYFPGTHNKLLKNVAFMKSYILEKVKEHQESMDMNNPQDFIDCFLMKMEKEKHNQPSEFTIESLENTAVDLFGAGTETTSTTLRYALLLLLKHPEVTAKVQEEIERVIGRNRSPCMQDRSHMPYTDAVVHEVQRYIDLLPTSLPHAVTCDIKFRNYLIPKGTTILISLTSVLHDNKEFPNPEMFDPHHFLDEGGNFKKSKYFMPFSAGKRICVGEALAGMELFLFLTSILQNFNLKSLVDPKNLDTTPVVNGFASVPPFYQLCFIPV
Cytochrome P450 3A4, sequence (P08684 whole entry): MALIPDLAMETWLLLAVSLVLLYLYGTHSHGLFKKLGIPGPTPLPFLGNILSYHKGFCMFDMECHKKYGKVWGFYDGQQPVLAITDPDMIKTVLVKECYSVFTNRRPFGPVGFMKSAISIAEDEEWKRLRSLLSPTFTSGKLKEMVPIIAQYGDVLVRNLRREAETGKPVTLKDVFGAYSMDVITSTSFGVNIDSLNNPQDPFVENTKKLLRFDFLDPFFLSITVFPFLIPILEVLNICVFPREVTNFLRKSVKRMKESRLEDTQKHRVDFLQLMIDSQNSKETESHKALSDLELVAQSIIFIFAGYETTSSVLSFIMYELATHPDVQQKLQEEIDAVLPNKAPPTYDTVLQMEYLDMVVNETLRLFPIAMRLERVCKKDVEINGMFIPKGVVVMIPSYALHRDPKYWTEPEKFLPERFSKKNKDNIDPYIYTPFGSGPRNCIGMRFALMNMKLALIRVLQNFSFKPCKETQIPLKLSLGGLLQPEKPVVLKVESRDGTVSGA
Cytochrome P450 2D6, sequence (P10635 whole entry): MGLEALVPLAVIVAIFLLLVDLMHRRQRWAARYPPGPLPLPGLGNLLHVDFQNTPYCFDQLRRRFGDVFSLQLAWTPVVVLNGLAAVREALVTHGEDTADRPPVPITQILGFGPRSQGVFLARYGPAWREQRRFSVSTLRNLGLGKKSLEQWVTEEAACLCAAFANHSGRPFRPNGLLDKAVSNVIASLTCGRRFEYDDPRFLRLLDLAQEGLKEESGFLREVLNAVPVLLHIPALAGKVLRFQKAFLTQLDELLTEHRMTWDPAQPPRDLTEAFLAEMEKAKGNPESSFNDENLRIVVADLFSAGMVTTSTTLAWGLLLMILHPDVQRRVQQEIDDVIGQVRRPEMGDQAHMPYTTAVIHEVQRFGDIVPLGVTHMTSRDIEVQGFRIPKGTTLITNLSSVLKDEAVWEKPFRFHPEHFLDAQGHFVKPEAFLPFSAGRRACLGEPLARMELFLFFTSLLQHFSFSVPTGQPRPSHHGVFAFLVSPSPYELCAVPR
Sterol 14-alpha demethylase, sequence (Q7Z1V1 whole entry): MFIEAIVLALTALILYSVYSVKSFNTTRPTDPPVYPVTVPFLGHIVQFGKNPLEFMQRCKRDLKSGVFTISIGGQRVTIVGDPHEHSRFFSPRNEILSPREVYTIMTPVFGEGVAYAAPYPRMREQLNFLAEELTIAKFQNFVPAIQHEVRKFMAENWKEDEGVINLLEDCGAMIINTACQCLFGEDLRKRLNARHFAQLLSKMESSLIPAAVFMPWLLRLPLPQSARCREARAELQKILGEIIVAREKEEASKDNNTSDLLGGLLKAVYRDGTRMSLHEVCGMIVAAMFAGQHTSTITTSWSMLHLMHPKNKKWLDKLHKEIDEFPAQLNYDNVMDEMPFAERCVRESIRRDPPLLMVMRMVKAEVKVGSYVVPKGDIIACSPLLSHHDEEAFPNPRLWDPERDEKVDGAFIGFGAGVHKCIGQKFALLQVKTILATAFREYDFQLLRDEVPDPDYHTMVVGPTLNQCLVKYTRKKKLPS

O=C(N[C@H](Cc1c[nH]c2ccccc12)C(=O)Nc1ccncc1)c1ccc(-c2cc(C(F)(F)F)ccc2F)cc1F
inhibition in vivo at 25 mg/kg [1]: 63.3%
Drug uptake [2]: Active
inhibition (INH) [3]: 90%
inhibition [4]: Active
half-life [5]: 4.87 h
EC50 [6]: 21 nM
inhibition (INH) [7]: 21%
Cmax [8]: 1.02 µM
t1/2 [9]: 0.417 h
Drug uptake [10]: Active
Drug uptake [11]: Active
Activity [12]: Non-toxic
Activity [13]: Non-toxic
Drug uptake [14]: Active
AUC(0-t) [15]: 106 µM·h
Activity [16]: Non-toxic
Drug uptake [17]: Active
Drug uptake [18]: Active
Activity [19]: Non-toxic
Tmax [20]: 2 h
inhibition (INH) [21]: 27%
Cmax [22]: 13.6 µM
AUClast [23]: 4.55 µM·h
inhibition [24]: Active
Drug uptake [25]: Active
inhibition (INH) [26]: -5%
half-life [27]: 3.76 h
Tmax [28]: 2.33 h
t1/2 [29]: 0.3 h
Drug uptake [30]: Active
t1/2 [31]: 0.817 h
Drug uptake [32]: Active
Activity [33]: Non-toxic
Drug uptake [34]: Active
CL/F [35]: 14.1 mL/min/kg
Drug uptake [36]: Active
Drug uptake [37]: Active
inhibition in vivo at 50 mg/kg [38]: 91.3%
Kd [39]: 12 nM
Activity [40]: Non-toxic
Activity [41]: Non-toxic
